The source of these data is ChEMBL document CHEMBL2157922, “Synthesis and antifungal activity of diverse C-2 pyridinyl and pyridinylvinyl substituted quinolines” (2012).

≈ marks a conversion by molar mass, not a printed value.

Holding throughout (assay type): functional
The subject of test [1] is Candida albicans. The experiment in a line: Antifungal activity against Candida albicans ATCC 10231 after 48 hrs by broth microdilution technique. Particulars: ATCC 10231, 48 h. Put shortly:
(§1)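 Yeasts were tested by CLSI broth microdilution in RPMI-1640 buffered to pH 7.0 with MOPS, with compound from 250 down to 0.98 in DMSO stocks. Trays were held at 30 °C in a moist, dark chamber. MIC100, the lowest concentration giving total visual inhibition against the growth control, was read by eye at 48 h.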
For orientation: Broth dilution looks for growth in wells or tubes with falling amounts of substance.

Test [2] deals with Saccharomyces cerevisiae. The experiment in a line: Antifungal activity against Saccharomyces cerevisiae ATCC 9763 after 48 hrs by broth microdilution technique. Conditions: ATCC 9763, 48 h. Put shortly: as §1
Test [3] deals with Cryptococcus neoformans. The experiment in a line: Antifungal activity against Cryptococcus neoformans ATCC 32264 after 48 hrs by broth microdilution technique. Conditions: ATCC 32264, 48 h. Put shortly: as §1
The test system of test [4] is Aspergillus fumigatus. The experiment in a line: Antifungal activity against Aspergillus fumigatus ATCC 26934 after 48 hrs by broth microdilution technique. Particulars: ATCC 26934, 48 h. Put shortly: (§2)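 Moulds and dermatophytes were run by CLSI broth microdilution in MOPS-buffered RPMI-1640 at pH 7.0. Aspergillus was incubated at 30 °C and dermatophytes at 28–30 °C, in a moist, dark chamber. MIC100, the lowest concentration with no visible growth, was read visually at a time set by growth of the control fungus.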

Test [5] relates to Aspergillus flavus. Briefly: Antifungal activity against Aspergillus flavus ATCC 9170 after 48 hrs by broth microdilution technique. Conditions: ATCC 9170, 48 h. Put shortly: as §2
The subject of test [6] is Aspergillus niger. The experiment in a line: Antifungal activity against Aspergillus niger ATCC 9029 after 48 hrs by broth microdilution technique. Particulars: ATCC 9029, 48 h. Put shortly:
as §2

In test [7] the test system is Nannizzia gypsea. Briefly: Antifungal activity against Microsporum gypseum CCC 115 after 48 hrs by broth microdilution technique. Particulars: CCC 115, 48 h. Put shortly: as §2
For test [8], the system named is Trichophyton rubrum. The experiment in a line: Antifungal activity against Trichophyton rubrum CCC 113 after 48 hrs by broth microdilution technique. Conditions: CCC 113, 48 h.
For test [9], the system named is Trichophyton mentagrophytes. The experiment in a line: Antifungal activity against Trichophyton mentagrophytes ATCC 9972 after 48 hrs by broth microdilution technique. Particulars: ATCC 9972, 48 h. Put shortly: as §2
Test [10] concerns Candida albicans. Briefly: Antifungal activity against Candida albicans CCC 125 after 48 hrs by broth microdilution technique. Conditions: CCC 125, 48 h.
Test [11] concerns Candida albicans. The experiment in a line: Antifungal activity against Candida albicans CCC 126 after 48 hrs by broth microdilution technique. Conditions: CCC 126, 48 h.
The test system of test [12] is Candida albicans. Briefly: Antifungal activity against Candida albicans CCC 127 after 48 hrs by broth microdilution technique. Particulars: CCC 127, 48 h.
Test [13] has as its system Candida albicans. Briefly: Antifungal activity against Candida albicans CCC 128 after 48 hrs by broth microdilution technique. Conditions: CCC 128, 48 h.
Test [14] concerns Candida albicans. The experiment in a line: Antifungal activity against Candida albicans CCC 129 after 48 hrs by broth microdilution technique. Conditions: CCC 129, 48 h.
For test [15], the system named is Candida albicans. The experiment in a line: Antifungal activity against Candida albicans CCC 130 after 48 hrs by broth microdilution technique. Conditions: CCC 130, 48 h.
The subject of test [16] is Nakaseomyces glabratus. Briefly: Antifungal activity against Candida glabrata CCC 115 after 48 hrs by broth microdilution technique. Particulars: CCC 115, 48 h.
In test [17] the test system is Candida parapsilosis. Briefly: Antifungal activity against Candida parapsilosis CCC 124 after 48 hrs by broth microdilution technique. Particulars: Lodderomyces parapsilosis, CCC 124, 48 h.
For test [18], the system named is Pichia kudriavzevii. The experiment in a line: Antifungal activity against Candida krusei CCC 117 after 48 hrs by broth microdilution technique. Conditions: CCC 117, 48 h.
Test [19] relates to Candida tropicalis. Briefly: Antifungal activity against Candida tropicalis CCC 131 after 48 hrs by broth microdilution technique. Particulars: CCC 131, 48 h.
Test [20] concerns Cryptococcus neoformans. Briefly: Antifungal activity against Cryptococcus neoformans IM 983040 after 48 hrs by broth microdilution technique. Conditions: IM 983040, 48 h. The method, boiled down: (§3)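 C. neoformans was tested by 96-well RPMI-1640 microdilution, with DMSO-matched growth and sterility control wells. Plates were incubated 48 h at 30 °C in a moist, dark chamber and read at OD405. % inhibition = 100 − (CTW − SCW)/(GCW − SCW), in duplicate. For the clinical isolates, MIC80 and MIC50 are the lowest concentrations giving 80% and 50% inhibition.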

Test [21] concerns Cryptococcus neoformans. The experiment in a line: Antifungal activity against Cryptococcus neoformans IM 972724 after 48 hrs by broth microdilution technique. Particulars: IM 972724, 48 h. Put shortly: as §3
For test [22], the system named is Cryptococcus neoformans. The experiment in a line: Antifungal activity against Cryptococcus neoformans IM 042074 after 48 hrs by broth microdilution technique. Particulars: IM 042074, 48 h. Put shortly:
as §3

In test [23] the test system is Cryptococcus neoformans. The experiment in a line: Antifungal activity against Cryptococcus neoformans IM 983036 after 48 hrs by broth microdilution technique. Conditions: IM 983036, 48 h. Put shortly:
as §3

Test [24] concerns Cryptococcus neoformans. The experiment in a line: Antifungal activity against Cryptococcus neoformans IM 00319 after 48 hrs by broth microdilution technique. Conditions: IM 00319, 48 h. The method, boiled down:
as §3

Test [25] relates to Cryptococcus neoformans. Briefly: Antifungal activity against Cryptococcus neoformans IM 972751 after 48 hrs by broth microdilution technique. Conditions: IM 972751, 48 h. The method, boiled down:
as §3

As to `Clc1cccc2ccc(-c3ccncc3)nc12`, the MIC – broadly, the least concentration at which growth counts as inhibited – in test [1] is > 250 µg/mL; in test [2], > 250 µg/mL; in test [3], 125 µg/mL (≈ 519 µM); in [4] it was > 250 µg/mL; in test [5], > 250 µg/mL; in test [6] it was > 250 µg/mL. Moreover, the MIC in test [7] was 31 µg/mL (≈ 129 µM); in test [8], 31 µg/mL (≈ 129 µM); in test [9], 62 µg/mL (≈ 258 µM). Further, the MFC (commonly the lowest tested concentration that kills the fungus rather than only halting it) in [3] amounted to 250 µg/mL (≈ 1040 µM); in test [7], 62 µg/mL (≈ 258 µM); in test [8], 62 µg/mL (≈ 258 µM); in test [9], 125 µg/mL (≈ 519 µM).

Turning to `Clc1ccc2nc(/C=C/c3cccnc3)ccc2c1`, the MIC is > 250 µg/mL in [1]; > 250 µg/mL in test [2]; > 250 µg/mL in test [3]; 250 µg/mL (≈ 937 µM) in [4]; 250 µg/mL (≈ 937 µM) in test [5]; > 250 µg/mL in test [6]. Besides, the MIC in test [7], in test [8] and in test [9] was 250 µg/mL (≈ 937 µM) throughout. Moreover, the MFC in [4], in test [5], in test [7], in [8] and in test [9] was > 250 µg/mL in each case.

Regarding `C[C@@H]1[C@H](O)[C@@H](C)/C=C/C=C/C=C/C=C/C=C/C=C/C=C/[C@H](O[C@@H]2O[C@H](C)[C@@H](O)[C@H](N)[C@@H]2O)C[C@@H]2O[C@](O)(C[C@@H](O)C[C@@H](O)[C@H](O)CC[C@@H](O)C[C@@H](O)CC(=O)O[C@H]1C)C[C@H](O)[C@H]2C(=O)O` [AMPHOTERICIN B], the MIC amounted to 0.98 µg/mL (≈ 1.06 µM) in test [1]; 0.49 µg/mL (≈ 0.53 µM) in [2]; 0.25 µg/mL (≈ 0.271 µM) in test [3]; 0.49 µg/mL (≈ 0.53 µM) in test [4]; 0.49 µg/mL (≈ 0.53 µM) in [5]; 0.49 µg/mL (≈ 0.53 µM) in [6]. Also, the MIC in test [7] worked out at 0.12 µg/mL (≈ 0.13 µM); in test [8] it was 0.06 µg/mL (≈ 0.0649 µM); in test [9] it was 0.06 µg/mL (≈ 0.0649 µM). Moreover, the MIC80 (usually an inhibitory concentration at the 80% level, which refers to growth in some studies and to a panel of isolates in others) turned out to be 1 µg/mL (≈ 1.08 µM) in test [1]; 0.25 µg/mL (≈ 0.271 µM) in test [3]; 0.78 µg/mL (≈ 0.844 µM) in test [10]; 1.56 µg/mL (≈ 1.69 µM) in test [11]; 0.78 µg/mL (≈ 0.844 µM) in test [12]; 1.56 µg/mL (≈ 1.69 µM) in test [13]. Moreover, the MIC80 in test [14] was 0.78 µg/mL (≈ 0.844 µM); in test [15], 0.5 µg/mL (≈ 0.541 µM); in test [16] it was 0.39 µg/mL (≈ 0.422 µM); in [17] it was 0.78 µg/mL (≈ 0.844 µM); in test [18], 0.39 µg/mL (≈ 0.422 µM); in test [19], 0.5 µg/mL (≈ 0.541 µM). For the same molecule, the MIC80 in [20] came out at 0.13 µg/mL (≈ 0.141 µM); in [21] it was 0.06 µg/mL (≈ 0.0649 µM); in test [22] it was 0.25 µg/mL (≈ 0.271 µM); in [23], 0.13 µg/mL (≈ 0.141 µM); in test [24] it was 0.25 µg/mL (≈ 0.271 µM); in test [25], 0.25 µg/mL (≈ 0.271 µM).

As to `CC(=O)N1CCN(c2ccc(OCC3COC(Cn4ccnc4)(c4ccc(Cl)cc4Cl)O3)cc2)CC1` (configuration not stated) [KETOCONAZOLE], the minimum inhibitory concentration (MIC) in test [1] amounted to 0.49 µg/mL (≈ 0.922 µM); in [2], 0.49 µg/mL (≈ 0.922 µM); in test [3], 0.25 µg/mL (≈ 0.47 µM); in test [4] it was 0.49 µg/mL (≈ 0.922 µM); in test [5], 0.12 µg/mL (≈ 0.226 µM); in test [6] it was 0.25 µg/mL (≈ 0.47 µM). For the same molecule, the MIC came to 0.06 µg/mL (≈ 0.113 µM) in [7], 0.03 µg/mL (≈ 0.0565 µM) in test [8] and 0.03 µg/mL (≈ 0.0565 µM) in [9].

Regarding `CN(C/C=C/C#CC(C)(C)C)Cc1cccc2ccccc12` [TERBINAFINE], the MIC was found to be 1.95 µg/mL (≈ 6.69 µM) in test [1]; 3.9 µg/mL (≈ 13.4 µM) in test [2]; 0.49 µg/mL (≈ 1.68 µM) in test [3]; 0.98 µg/mL (≈ 3.36 µM) in test [4]; 0.98 µg/mL (≈ 3.36 µM) in [5]; 1.96 µg/mL (≈ 6.73 µM) in [6]. The values for the MIC in [7], in test [8] and in [9] were 0.04 µg/mL (≈ 0.137 µM), 0.01 µg/mL (≈ 0.0343 µM) and 0.03 µg/mL (≈ 0.103 µM), respectively.
